Values joined by “and” are separate entries in the source; they are usually repeats but may differ in a detail not shown here. Equal entries are not always repeated.
Legend:
[1] = tested on: HD-MB03 and DAOY medulloblastoma cell lines; test: cell proliferation analysis; assay type: cell-based, human; settings: 72 h; for effect of combination on efficacy of CDDP in reducing cell viability: compound 10 µM + cis-Pt 1.8 µM, both MB cell lines
[2] = tested on: HuTuP108 primary glioblastoma cells; test: cell proliferation analysis; assay type: cell-based, human; settings: 72 h; for effect of combination on the effect of TMZ: compound 10 µM + TMZ 500 µM
[3] = molecular target: hCA IX (Homo sapiens, UniProt Q16790); test: biochemical; assay type: biochemical; settings: for Ki: KI hCA IX, stopped flow technique, mean from three assays; for Selectivity index I/IX: ratio KI hCA I / KI hCA IX; for Selectivity index II/IX: ratio KI hCA II / KI hCA IX; for Selectivity index IV/IX: ratio KI hCA IV / KI hCA IX
[4] = molecular target: hCA IV (Homo sapiens, UniProt P22748); test: stopped-flow CO2 hydrase assay, hCA IV; assay type: biochemical; settings: stopped flow technique, mean from three assays
Sequence of hCA IV (P22748 19-284 limits assumed): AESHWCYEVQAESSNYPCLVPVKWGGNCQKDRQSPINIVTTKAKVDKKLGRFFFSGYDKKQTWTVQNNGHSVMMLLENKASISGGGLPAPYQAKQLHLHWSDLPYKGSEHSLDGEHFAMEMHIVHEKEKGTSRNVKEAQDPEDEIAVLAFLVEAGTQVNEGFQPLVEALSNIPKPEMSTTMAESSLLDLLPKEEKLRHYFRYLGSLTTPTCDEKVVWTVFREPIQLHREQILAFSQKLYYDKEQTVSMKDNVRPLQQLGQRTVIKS

[5] = cytotoxicity in resting peripheral blood lymphocytes; assay type: cell-based; settings: human
[6] = tested on: HD-MB03 cells; test: apoptosis assay; assay type: cell-based, human; settings: 72 h; for apoptotic cells in combination with cis-Pt: 10 µM + cis-Pt 1.8 µM, HD-MB03, vs single treatments; for induction of apoptosis (apoptotic cells): 10 µM alone, HD-MB03
Summary of the method: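 HD-MB03 medulloblastoma cells grown in RPMI 1640 with 10% FBS, 1% glutamine and 1% penicillin–streptomycin, kept at 2% O2/5% CO2. Seeded at 10 000 cells/well, treated after 24 h, exposed 72 h. Stained 15 min in the dark at room temperature with Annexin V–FITC (FL1, 525 nm/40) and PI (FL3, 620 nm/20). Whole population analysed by flow cytometry. Mean ± SE, three independent experiments.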

[7] = molecular target: hCA XII (Homo sapiens, UniProt O43570); test: stopped-flow CO2 hydrase assay, hCA XII; assay type: biochemical; settings: for Ki: KI hCA XII, stopped flow technique, mean from three assays; for Selectivity index I/XII: ratio KI hCA I / KI hCA XII; for Selectivity index II/XII: ratio KI hCA II / KI hCA XII; for Selectivity index IV/XII: ratio KI hCA IV / KI hCA XII
Sequence of hCA XII (O43570 25-354): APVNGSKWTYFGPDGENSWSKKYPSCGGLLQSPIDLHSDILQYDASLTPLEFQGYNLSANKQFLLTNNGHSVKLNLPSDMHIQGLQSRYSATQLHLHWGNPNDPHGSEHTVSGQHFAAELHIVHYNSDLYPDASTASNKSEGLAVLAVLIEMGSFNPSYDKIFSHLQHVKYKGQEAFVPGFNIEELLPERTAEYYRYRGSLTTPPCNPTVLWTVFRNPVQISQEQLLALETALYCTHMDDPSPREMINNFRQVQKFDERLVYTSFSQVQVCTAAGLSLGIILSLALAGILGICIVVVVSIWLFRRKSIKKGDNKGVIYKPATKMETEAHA

[8] = tested on: HuTuP108 GBM primary cells; test: apoptosis assay; assay type: cell-based, human; settings: 72 h; for apoptotic cells in combination with TMZ: 10 µM + TMZ 500 µM, HuTuP108, vs single treatments; for induction of apoptosis: 10 µM alone, HuTuP108
Summary of the method: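 Patient-derived primary glioblastoma cells on fibronectin-coated plates in DMEM/F12 with 10% BIT9500, 20 ng/mL bFGF and 20 ng/mL EGF, held at 2% O2/5% CO2. Seeded at 10 000 cells/well, dosed 24 h later for 72 h. Annexin V–FITC/PI staining for 15 min in the dark at room temperature, then flow cytometry (FL1 525 nm/40, FL3 620 nm/20) on the whole population. Mean ± SE of three independent experiments.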

[9] = tested on: HuTuP192 primary glioblastoma cells; test: cell proliferation analysis; assay type: cell-based, human; settings: 72 h; for effect of combination on the effect of TMZ: compound 10 µM + TMZ 500 µM, HuTuP192
[10] = molecular target: hCA I (Homo sapiens, UniProt P00915); test: stopped-flow CO2 hydrase assay, hCA I; assay type: biochemical; settings: stopped flow technique, mean from three assays
Sequence of hCA I (P00915 whole entry): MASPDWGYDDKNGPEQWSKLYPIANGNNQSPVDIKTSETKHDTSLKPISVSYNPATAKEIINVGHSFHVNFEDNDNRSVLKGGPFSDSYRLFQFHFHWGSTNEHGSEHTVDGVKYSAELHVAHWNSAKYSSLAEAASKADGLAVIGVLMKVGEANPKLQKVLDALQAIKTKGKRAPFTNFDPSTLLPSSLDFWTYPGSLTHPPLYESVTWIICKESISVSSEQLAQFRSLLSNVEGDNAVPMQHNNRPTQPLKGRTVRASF

[11] = molecular target: hCA II (Homo sapiens, UniProt P00918); test: stopped-flow CO2 hydrase assay, hCA II; assay type: biochemical; settings: stopped flow technique, mean from three assays

| SMILES | Ki [3] | Selectivity index I/IX [3] | Selectivity index II/IX [3] | Selectivity index IV/IX [3] | Ki [4] | Ki [7] | Selectivity index I/XII [7] | Selectivity index II/XII [7] | Selectivity index IV/XII [7] | Ki [10] | Ki [11] | GI50 at 72 h [5] | other results |
| --- | --- | --- | --- | --- | --- | --- | --- | --- | --- | --- | --- | --- | --- |
| [NH2][Pt]([NH2])([Cl])[Cl] [CDDP, cisplatin, reference compound] |  |  |  |  |  |  |  |  |  |  |  |  | viability reduction by CDDP alone ([1]; CDDP concentration used for combination (cis-Pt 1.8 µM)): around 50% |
| COc1ccc(-c2ccnc3nc(Nc4ccc(S(N)(=O)=O)cc4)nn23)cc1 [Compound 1w, 4-((7-(4-Methoxyphenyl)-[1,2,4]triazolo[1,5-a]pyrimidin-2-yl)amino)benzenesulfonamide] | 50.8 nM | 32.0 | 1.8 | 39.4 | 2000 nM | 39.8 nM | 40.9 | 2.2 | 50.3 | 1630 nM | 89.6 nM |  |  |
| COc1cccc(-c2ccnc3nc(Nc4ccc(S(N)(=O)=O)cc4)nn23)c1 [Compound 1x, 4-((7-(3-Methoxyphenyl)-[1,2,4]triazolo[1,5-a]pyrimidin-2-yl)amino)benzenesulfonamide] | 5.1 nM | 207 | 6.6 | 110 | 559 nM | 12.5 nM | 84.5 | 2.7 | 44.8 | 1060 nM | 33.8 nM | > 10000 nM | effect of combination on efficacy of CDDP in reducing cell viability [1]: significantly improved the efficacy of CDDP; decrease in viability ([9]; 10 µM, HuTuP192, hypoxic conditions): most potent |
| CCOc1ccc(-c2ccnc3nc(Nc4ccc(S(N)(=O)=O)cc4)nn23)cc1 [Compound 1z, 4-((7-(4-Ethoxyphenyl)-[1,2,4]triazolo[1,5-a]pyrimidin-2-yl)amino)benzenesulfonamide] | 43.5 nM | 51.9 | 1.6 | 83.9 | 3650 nM | 55.2 nM | 40.9 | 1.2 | 66.1 | 2260 nM | 69.3 nM |  |  |
| NS(=O)(=O)c1ccc(NC(=O)Nc2ccc(F)cc2)cc1 [SLC-0111, reference compound] |  |  |  |  |  |  |  |  |  |  |  | > 10000 nM | apoptotic cells in combination with cis-Pt [6]: did not cause any increase in cytotoxicity; induction of apoptosis (apoptotic cells) [6]: did not significantly induce apoptosis; apoptotic cells in combination with TMZ [8]: did not cause any increase in cytotoxicity; induction of apoptosis [8]: did not significantly induce apoptosis |
| Cn1nnc2c(C(N)=O)ncn2c1=O [TMZ, temozolomide, reference compound] |  |  |  |  |  |  |  |  |  |  |  |  | response of cells to TMZ ([2]; TMZ 500 µM): resistant |

More lines, main results first:

| Ki [3] | Selectivity index I/IX [3] | Selectivity index II/IX [3] | Selectivity index IV/IX [3] | Ki [4] | Ki [7] | Selectivity index I/XII [7] | Selectivity index II/XII [7] | Selectivity index IV/XII [7] | Ki [10] | Ki [11] | SMILES | GI50 at 72 h [5] | other results |
| --- | --- | --- | --- | --- | --- | --- | --- | --- | --- | --- | --- | --- | --- |
| 8.6 nM | 57.7 | 1.6 | 77.0 | 662 nM | 5.4 nM | 91.9 | 2.6 | 123 | 496 nM | 13.9 nM | NS(=O)(=O)c1ccc(Nc2nc3nccc(-c4c(F)ccc(F)c4F)n3n2)cc1 [Compound 1j, 4-((7-(2,3,6-Trifluorophenyl)-[1,2,4]triazolo[1,5-a]pyrimidin-2-yl)amino)benzenesulfonamide] | > 10000 nM | effect of combination on the effect of TMZ [2]: did not significantly improve the effect of TMZ; apoptotic cells in combination with cis-Pt [6]: significant increase in the percentage of apoptotic cells; induction of apoptosis (apoptotic cells) [6]: about 25%; effect of combination on efficacy of CDDP in reducing cell viability [1]: significantly improved the efficacy of CDDP; apoptotic cells in combination with TMZ [8]: significant increase in the percentage of apoptotic cells; induction of apoptosis [8]: ineffective; effect of combination on the effect of TMZ [9]: did not significantly improve the effect of TMZ |
| 14.8 nM | 618 | 10 and 10.5 | 438 | 6480 nM | 16.9 nM | 541 | 9.2 | 384 | 9150 nM | 155 nM | NS(=O)(=O)c1ccc(Nc2nc3nccc(-c4ccccc4Cl)n3n2)cc1 [Compound 1m, 4-((7-(2-Chlorophenyl)-[1,2,4]triazolo[1,5-a]pyrimidin-2-yl)amino)benzenesulfonamide] | > 10000 nM | effect of combination on the effect of TMZ [2]: did not significantly improve the effect of TMZ; effect of combination on efficacy of CDDP in reducing cell viability [1]: significantly improved the efficacy of CDDP; effect of combination on the effect of TMZ [9]: did not significantly improve the effect of TMZ |
| 26.2 nM | 53.5 | 2.1 | 185 | 4850 nM | 70.2 nM | 20.0 | 0.8 | 69.0 | 1400 nM | 55.2 nM | Cc1cccc(-c2ccnc3nc(Nc4ccc(S(N)(=O)=O)cc4)nn23)c1 [Compound 1u, 4-((7-(m-Tolyl)-[1,2,4]triazolo[1,5-a]pyrimidin-2-yl)amino)benzenesulfonamide] |  |  |
| 4.7 nM | 570 | 9.1 | 1877 | 8820 nM | 30.4 nM | 88.1 | 1.4 | 290 | 2680 nM | 42.8 nM | Cc1ccccc1-c1ccnc2nc(Nc3ccc(S(N)(=O)=O)cc3)nn12 [Compound 1v, 4-((7-(o-Tolyl)-[1,2,4]triazolo[1,5-a]pyrimidin-2-yl)amino)benzenesulfonamide] |  |  |
| 11 nM | 200 | 6.6 | 575 | 6320 nM | 31.6 nM | 69.5 | 2.3 | 200 | 2200 nM | 72.9 nM | COc1ccccc1-c1ccnc2nc(Nc3ccc(S(N)(=O)=O)cc3)nn12 [Compound 1y, 4-((7-(2-Methoxyphenyl)-[1,2,4]triazolo[1,5-a]pyrimidin-2-yl)amino)benzenesulfonamide] | > 10000 nM | effect of combination on the effect of TMZ [2]: did not significantly improve the effect of TMZ; effect of combination on the effect of TMZ [9]: did not significantly improve the effect of TMZ |

Reference: paper PMC10586084 (Journal of Enzyme Inhibition and Medicinal Chemistry, 2023)
